Screening data: PubChem BioAssay, Johns Hopkins Ion Channel Center
TRPC4 agonist – TRPC4 (mouse) channel activation | HEK293 TRPC4beta/mu-opioid, Fluo4 calcium fluorescence; active compounds read high | AID 2237 | 310,000 compounds, 0.49% hits | B-score at 10 µM;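 active = B-score above 5 SD of library B-scores, and initial fluorescence ratio not above library mean plus 5 SD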;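 also: positive B-score marks a calcium rise read as TRPC4 activation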
Target sequence (Q9QUQ5 whole entry, looked up): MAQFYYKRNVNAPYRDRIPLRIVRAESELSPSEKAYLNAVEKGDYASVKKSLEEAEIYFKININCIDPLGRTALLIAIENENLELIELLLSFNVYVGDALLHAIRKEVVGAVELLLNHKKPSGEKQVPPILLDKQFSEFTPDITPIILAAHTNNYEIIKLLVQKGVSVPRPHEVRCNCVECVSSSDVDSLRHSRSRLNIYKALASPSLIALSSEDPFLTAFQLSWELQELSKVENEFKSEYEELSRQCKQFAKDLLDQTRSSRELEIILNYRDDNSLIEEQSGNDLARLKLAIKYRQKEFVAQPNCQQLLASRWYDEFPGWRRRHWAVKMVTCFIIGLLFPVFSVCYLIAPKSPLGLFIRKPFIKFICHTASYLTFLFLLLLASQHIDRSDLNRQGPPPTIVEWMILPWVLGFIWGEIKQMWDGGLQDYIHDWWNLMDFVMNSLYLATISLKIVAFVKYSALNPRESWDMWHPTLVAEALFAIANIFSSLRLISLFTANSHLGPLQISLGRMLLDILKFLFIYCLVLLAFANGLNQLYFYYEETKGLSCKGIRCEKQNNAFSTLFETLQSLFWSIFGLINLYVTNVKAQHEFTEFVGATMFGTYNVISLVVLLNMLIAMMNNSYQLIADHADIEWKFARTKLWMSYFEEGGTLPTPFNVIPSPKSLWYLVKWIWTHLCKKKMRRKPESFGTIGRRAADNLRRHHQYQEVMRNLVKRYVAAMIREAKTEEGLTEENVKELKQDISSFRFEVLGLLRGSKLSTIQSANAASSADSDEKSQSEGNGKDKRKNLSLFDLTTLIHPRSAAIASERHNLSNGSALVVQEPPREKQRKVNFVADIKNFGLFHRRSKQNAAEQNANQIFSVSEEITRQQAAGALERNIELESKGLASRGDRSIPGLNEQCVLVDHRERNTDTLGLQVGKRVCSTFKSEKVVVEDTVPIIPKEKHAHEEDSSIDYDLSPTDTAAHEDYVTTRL
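Assay system: HEK293 cells stably co-expressing mouse TRPC4beta and mu-opioid receptor / Timing: Fluo4 dye loading 45 min at room temperature, 110 s recording / Signal: Fluo4 calcium-sensitive dye fluorescence, kinetic, 1 Hz baseline / Read-out: integrated baseline-normalised fluorescence ratio, converted to per-well B score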
TRPC6 inh – inhibitors of mouse TRPC6 channel | B-score at 10 µM | AID 2553 | HEK293-TRPC6, membrane potential dye, ACh-evoked depolarization; active compounds read low | 310,000 compounds, 1.1% hits | Q61143;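 active = B-score under library mean minus 3 SD, initial fluorescence not abnormally high, positive integrated signal ratio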;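 also: B-score derived from integrated fluorescence ratio over the kinetic read; more negative B-score means stronger inhibition of depolarization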
TRPC4 block – inhibitors of mouse TRPC4 channel | Q9QUQ5 | HEK293 TRPC4beta/mu-opioid, DAMGO-evoked Fluo4 calcium flux; active compounds read low | B-score at 10 µM | 300,000 compounds, 0.39% hits;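 active = B-score over 3 SD under the library average, no early fluorescence shift, positive overall ratio signal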
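System: stable TRPC4beta/mu-opioid receptor HEK293 cells; Dosing: single-point compound dosing; Measured by: Fluo4 Ca2+ flux fluorescence; Read-out basis: per-well B score of integrated baseline-normalized Fluo4 ratio.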
TRPC6 act – activates the mouse TRPC6 cation channel | Q61143 | HEK293-TRPC6 membrane potential dye fluorescence; active compounds read high | B-score at 10 µM | 310,000 compounds, 0.13% hits;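 active = B-score of the integrated fluorescence ratio above library mean plus 3 SD, and starting fluorescence ratio within library mean plus 5 SD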;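 also: higher score means more depolarization so channel activation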
TRPC4 potent – allosteric potentiators of mouse TRPC4 channel | Q9QUQ5 | HEK293 TRPC4beta/mu-opioid, DAMGO EC20, Fluo-4 Ca2+ flux; active compounds read high | B-score at 10 µM | 310,000 compounds, 0.42% hits | AID 2227;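 active = B-score of calcium response area above 5 SD of library B-scores, with initial fluorescence ratio within 5 SD of library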;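 also: B-score of integrated fluorescence ratio over time as area under calcium response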
TRPC4 sel inh 2 – mouse TRPC4 off-target activity of TRPC6 inhibitors, second screen | HEK293 TRPC4/MOR, membrane potential dye fluorescence; channel activated by saturating DAMGO dose | inhibition, % at 10 µM | shares compounds with TRPC6 inh | 920 compounds, 42% hits;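 active = compounds whose fluorescence signal differed from control wells by over 3 SD, either direction, in both duplicate plates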
TRPC4 spec – tests whether TRPC6 inhibitors also affect mouse TRPC4. HEK293 TRPC4/mu-opioid, membrane potential fluorescence. 920 compounds, 61% hits. activity change, negative = inhibition, % at 10 µM. shares compounds with TRPC6 inh;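 active = rise or fall in signal beyond 3 SD of buffer-only wells in both replicate plates, either sign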;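 also: integrated kinetic ratio of fluorescence range over baseline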
HEK293 MPD ctr 2-1 – parental HEK293 nonspecific activity of TRPC6 inhibitors, second screen. signal change vs control, % at 10 µM. AID 2779. parental HEK293 membrane potential dye fluorescence; maximal acetylcholine challenge after compound addition. 920 compounds, 31% hits. shares compounds with TRPC6 inh;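 active = membrane potential signal moving either way by over 3 SD of the maximum-effect control, in both duplicate plates, meaning non-specific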
HEK293 MPD ctr-1 – checks TRPC6 inhibitor effects in parental HEK293 cells. 920 compounds, 60% hits. parental HEK293 membrane potential dye fluorescence. AID 2780. shares compounds with TRPC6 inh. membrane potential signal change, % at 10 µM;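 active = membrane potential signal shifting up or down by more than 3 SD of buffer-only wells, on both duplicate plates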
HEK293 MPD ctr-2 – parental HEK293 nonspecific activity of TRPC6 modulators; membrane potential signal change, % at 10 µM; 2,400 compounds, 51% hits; shares compounds with TRPC6 inh; membrane potential dye fluorescence;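 active = membrane potential signal moves up or down beyond 5 SD from buffer-only wells, on both duplicate plates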
HEK293 MPD ctr 2-2 – parental HEK293 nonspecific activity of TRPC6 modulators, second screen. inhibition, % at 10 µM. 2,400 compounds, 14% hits. shares compounds with TRPC6 inh. membrane potential dye fluorescence; after compound, maximal acetylcholine stimulation;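 active = membrane potential signal drops by more than 5 SD from the mean control signal, in both duplicate plates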;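 also: plate controls were acetylcholine ECmax control wells for no effect and buffer only wells for full effect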
TRPC4/MOR mod – selectivity of TRPC6 modulators against mouse TRPC4; HEK293 TRPC4/mu-opioid, membrane potential fluorescence; 2,400 compounds, 69% hits; percent change from control (negative = decrease, positive = increase), % at 10 µM; AID 488927; shares compounds with TRPC6 inh;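 active = membrane potential signal moved up or down beyond 5 SD of buffer control wells, in both duplicate plates, actives on both sides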;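 also: plate controls were assay buffer wells for no effect and DAMGO maximal-effect wells for full effect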
TRPC4 ctr inh 2 – mouse TRPC4 off-target activity of TRPC6 modulators, second screen; shares compounds with TRPC6 inh; AID 488928; HEK293 TRPC4/mu-opioid, membrane potential dye fluorescence; stimulated with maximal-effect DAMGO; inhibition, % at 10 µM; 2,400 compounds, 55% hits;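 active = drop in membrane potential signal beyond 5 SD of the control wells in both duplicate plates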;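 also: TRPC4 counter screen for TRPC6 hits run under conditions tuned for TRPC6 not TRPC4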
TRPC6 inh conf – mouse TRPC6 inhibitor confirmation; HEK293-TRPC6, membrane potential dye, ACh-evoked depolarization; 3,300 compounds, 43% hits; inhibition, % at 10 µM; AID 488960; shares compounds with TRPC6 inh;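 active = fluorescence ratio falls more than 5 SD below the full-stimulation control mean, in both duplicate runs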;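 also: integrated fluorescence ratio of peak minus minimum over baseline after agonist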
TRPC6 act confirm – confirmation of mouse TRPC6 activators | shares compounds with TRPC6 inh | HEK293-TRPC6 membrane potential dye fluorescence, FDSS | activation, % at 10 µM | 2,800 compounds, 11% hits | AID 488961;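 active = ratio signal rise beyond 5 SD above unstimulated control wells' mean, seen in both duplicate runs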;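 also: plate controls were buffer EC0 wells for no effect and acetylcholine ECmax response for full effect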
* marks the source's active call; other numbers are inactive results; i = inactive; . = not tested or not shown; ! = not confirmed by another sample. The list is not random: actives were taken first. Their share in the collection is about 2.3%.

SMILES	TRPC4 agonist	TRPC6 inh	TRPC4 block	TRPC6 act	TRPC4 potent	HEK293 MPD ctr-2	HEK293 MPD ctr 2-2	TRPC4/MOR mod	TRPC4 ctr inh 2	TRPC6 inh conf	TRPC6 act confirm	others
COc1ccc(NC(=S)N2CCN(C(=O)C3CCCO3)CC2)cc1 (stereo not drawn)	i	i	i	i	i	.	.	.	.	.	.
CC(C)CCOc1ccc(C(=O)N2CCCC2C(=O)O)cc1 (stereo not drawn)	i	i	i	i	i	.	.	.	.	.	.
Cc1ccc(-c2nc(NCCN3CCOCC3)c3ccccc3n2)cc1	i	-6.2*	i	i	i	-210%*	i	-38%*	74%*	62%*	i
O=C(NC1CC1)C1CCN(C2CCN(C(=O)CCOc3ccccc3)CC2)CC1	i	i	i	30*	i	246%*	i	76%*	i	i	66%*
NCCCn1c(C(=O)c2ccc(Cl)cc2)c2ccc(C(F)(F)F)cc2[n+]1[O-]	i	-9.3*	i	i	i	.	.	.	.	67%*	i	TRPC4 sel inh 2=56%*;TRPC4 spec=-11%*;HEK293 MPD ctr 2-1=i;HEK293 MPD ctr-1=-180%*
O=C(O)c1ccc(CN2C(=O)CSC2=S)cc1	i	i	i	i	i	.	.	.	.	.	.
Cc1[nH]c(=O)[nH]c(=O)c1S(=O)(=O)Nc1cccc([N+](=O)[O-])c1C	i	i	i	i	i	.	.	.	.	.	.
CCN(CC)S(=O)(=O)c1cccc(C(=O)Nc2cccc(C)c2)c1	i	-5.1*	i	i	i	i	i	8.0%*	i	i	i
COC(=O)Cn1nc(-c2ccc(C)cc2)c2ccccc2c1=O	i	i	i	i	i	.	.	.	.	.	.
COc1ccc(NC(=S)N(CCCN2CCC(C)CC2)Cc2cccs2)cc1Cl	i	-6*	i	i	i	i	i	i	84%*	48%*	i
O=C(c1cccc(-n2cccc2)c1)N1CCN(S(=O)(=O)c2ccccc2)CC1	i	-7*	i	i	i	.	.	.	.	66%*	i	TRPC4 sel inh 2=i;TRPC4 spec=i;HEK293 MPD ctr 2-1=i;HEK293 MPD ctr-1=i
COC(=O)C1CN(C(=O)COc2ccc(C)cc2)c2ccccc2O1 (stereo not drawn)	i	i	i	i	i	.	.	.	.	.	.
CC1(c2cc([N+](=O)[O-])cc([N+](=O)[O-])c2)CC(C)(C)N(C(=O)c2ccccc2)c2ccccc21 (stereo not drawn)	i	i	i	i	i	.	.	.	.	.	.
COc1cccc(-c2c(C(=O)N/N=C/c3sccc3C)nnn2-c2nonc2N)c1	i	i	i	i	i	.	.	.	.	.	.
CCN(CC)CCCCNc1ncc2cc(-c3cc(OC)cc(OC)c3)c(NC(=O)NC(C)(C)C)nc2n1	i	-5.5*	i	i	i	i	i	i	43%*	54%*	i
[N-]=[N+]=NCCN1CCN(CCc2ccccc2)CCC1=O	i	i	i	i	i	.	.	.	.	.	.
O=C(CN1C2=NCCN2c2ccccc21)c1ccc2c(c1)OCO2	i	i	i	i	i	.	.	.	.	.	.
COC(=O)C1Cc2c([nH]c3ccccc23)C2(CCN(Cc3ccccc3)CC2)N1 (stereo not drawn)	i	-7.5*	i	i	i	.	.	.	.	i	i	TRPC4 sel inh 2=47%*;TRPC4 spec=5.6%*;HEK293 MPD ctr 2-1=248%*;HEK293 MPD ctr-1=i
COc1ccc(COC(=O)C2CC(=O)N(Cc3ccc(C)cc3)C2)cc1 (stereo not drawn)	i	i	i	i	i	.	.	.	.	.	.
COc1ccc(C(C(=O)NCc2ccc(F)cc2)N(C(=O)c2csnn2)C2CC2)cc1 (stereo not drawn)	i	i	i	i	i	.	.	.	.	.	.
Cc1c([N+](=O)[O-])c(C(=O)NC2CCCC2)nn1C	i	i	i	i	i	.	.	.	.	.	.
CN(C)c1ccc2nc3ccc(=[N+](C)C)cc-3sc2c1	i	-14*	i	i	i	-224%*	132%*	-36%*	66%*	80%*	i
Cc1cc(N2CCCC2)nc2ccccc12	i	-8.2*	i	i	i	.	.	.	.	53%*	i	TRPC4 sel inh 2=50%*;TRPC4 spec=-30%*;HEK293 MPD ctr 2-1=-6.5%*;HEK293 MPD ctr-1=-410%*
CCN(CC)CCNC(=S)NC(=O)c1cn(-c2ccccc2)nc1-c1ccc(OC)cc1	i	-5.1*	i	i	i	i	i	i	58%*	i	i
Cc1cccc(NS(=O)(=O)c2cccc(C(=O)NCC3(N4CCCCC4)CCCCC3)c2)c1	i	-5*	i	i	i	i	i	i	72%*	52%*	.
CC(=O)N(Cc1ccc(F)cc1)C1=C(NCCc2ccccc2)C(=O)c2ccccc2C1=O	i	-11*	i	i	i	.	.	.	.	i	i	TRPC4 sel inh 2=i;TRPC4 spec=-11%*;HEK293 MPD ctr 2-1=i;HEK293 MPD ctr-1=-182%*
COc1cccc(CN2CCN(CC(=O)NCCc3ccccc3)CC2)c1	i	i	i	i	i	.	.	.	.	.	.
CCN(CC)CCSc1nnc2c3cc(F)ccc3n(Cc3ccccc3)c2n1	i	-5.9*	i	i	i	-78%*	i	i	78%*	i	i
COCCN(C(=O)Cn1nnc2ccccc21)C(C(=O)NC1CCCC1)c1ccc(OC)cc1OC (stereo not drawn)	i	i	i	20*	i	600%*	194%*	118%*	i	.	311%*
N#Cc1c(-c2cccs2)nc(SCC(=O)c2cccs2)[nH]c1=O	i	i	i	12*	i	114%*	i	26%*	i	i	40%*
